Measurements as given in ChEMBL document CHEMBL3875191, “Enhanced potency of bivalent small molecule gp41 inhibitors” (Bioorg Med Chem, 2017).
Calls of active or inactive are those of the source. The rule behind the calls is not given here.

Columns and labels:
[1] = Inhibition of fluorescently labeled C-terminal HR2 probe peptide binding to wild type HIV-1 Fe(env2.0)3 peptide model of gp41 hydrophobic pocket at compound to protein ratio of 1:1 by fluorescence assay; set-up: species or system Human immunodeficiency virus 1
[2] = (§1) Inhibition of HIV1 3B gp41-induced virus-cell fusion between HIV1 3B to MAGI cells expressing CXCR4-tropic treated 3 hrs post infection measured after 48 hrs by beta-galactosidase based chemiluminescence assay; conditions: Human immunodeficiency virus 1, 3B
[3] = Ratio of Kd for wild type HIV-1 Fe2(env2.0)3 peptide model of gp41 hydrophobic pocket assessed as dissociation constant for first binding interaction to Ka for wild type HIV-1 Fe2(env2.0)3 peptide model of gp41 hydrophobic pocket assessed as association constant for first binding interaction; set-up: species or system Human immunodeficiency virus 1
[4] = tested on: Human immunodeficiency virus 1; assay: Binding affinity to wild type HIV-1 Fe2(env2.0)3 peptide model of gp41 hydrophobic pocket at compound to peptide ratio of 1:1 by surface plasmon resonance assay
In short: (§2)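 CM5 chip activated with EDC/NHS then PDEA; FeII(envC)3 (bpy-HR1 peptide ending in D-Cys, 5 µM in 25 mM Tris-acetate pH 7.0) coupled by disulfide. Blocked with L-cysteine, then washed with 1 mM ferrous ammonium sulfate. Reference surface lacked receptor. Analytes run at 0.098–50 µM in 20 mM Hepes, 150 mM NaCl, pH 7.0, 1% DMSO. Association 60 s, dissociation 300 s, DMSO bracketing. Kinetics fit to Langmuir 1:1 and 1:2 models.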

[5] = Cytotoxicity against human HL2/3 cells assessed as decrease in cell viability by alamar blue/presto blue assay; type: toxicity, cell-based
In short: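 Cell viability read with resazurin reagent (Alamar Blue or Presto Blue) under the same culture conditions as cell-cell fusion. TZM-bl targets (25,000/well, cultured overnight) with serially diluted compound, plus 50,000 HL2/3 effectors/well. 6 h in reduced-serum medium, 1% DMSO final.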

[6] = (§3) Inhibition of HIV1 gp41-induced cell-cell fusion between HXB2 viral envelope expressing human HL2/3 cells to CXCR4-tropic expressing TZM-bl cells after 6 hrs by LTR luciferase reporter gene assay; type: cell-based; conditions: Human immunodeficiency virus 1, HL2/3, 6 h
In short: (§4)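 TZM-bl target cells (CD4, CCR5, CXCR4; HIV-1 LTR-driven firefly luciferase) at 25,000/well, cultured overnight, then given serially diluted inhibitor. 50,000 HL2/3 effector cells (HXB2 Env, Tat, Rev) were added and fusion ran 6 h in reduced-serum medium with 1% DMSO final. Luciferase was read, with 1% DMSO controls with and without HL2/3, in triplicate.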

MAGI [7] = assay: as §1; conditions: Human immunodeficiency virus 1
MAGI [8] = assay: (§5) Inhibition of HIV1 Ba-L gp41-induced virus-cell fusion between HIV1 Ba-L to MAGI cells expressing CCR5-tropic treated 3 hrs post infection measured after 48 hrs by beta-galactosidase based chemiluminescence assay; conditions: Human immunodeficiency virus 1
[9] = as §5; conditions: Human immunodeficiency virus 1, Ba-L
[10] = Inhibition of fluorescently labeled C-terminal HR2 probe peptide binding to wild type HIV-1 Fe(env2.0)3 peptide model of gp41 hydrophobic pocket assessed as inhibition constant for first binding interaction at compound to protein ratio of 1:2 by fluorescence assay; set-up: species or system Human immunodeficiency virus 1
[11] = Inhibition of fluorescently labeled C-terminal HR2 probe peptide binding to wild type HIV-1 Fe(env2.0)3 peptide model of gp41 hydrophobic pocket assessed as inhibition constant for second binding interaction at compound to protein ratio of 1:2 by fluorescence assay; set-up: species or system Human immunodeficiency virus 1
[12] = tested on: Human immunodeficiency virus 1; assay: Binding affinity to wild type HIV-1 HXB2 Fe2(env2.0)3 peptide model of gp41 hydrophobic pocket at >10 uM by surface plasmon resonance assay; in short: as §2
[13] = tested on: Human immunodeficiency virus 1; assay: Binding affinity to wild type HIV-1 HXB2 Fe2(env2.0)3 peptide model of gp41 hydrophobic pocket at <10 uM by surface plasmon resonance assay; in short: as §2
HL2/3 = assay: as §3; type: cell-based; conditions: Human immunodeficiency virus 1; in short: as §4

SMILES	Ki [1]	IC50 [2]	Kd [3]	RUmax [4]	CC50 [5]	IC50 [6]	IC90 (MAGI [7])	IC90 (MAGI [8])	IC50 [9]	Ki [10]	Ki [11]	Activity [12]	Activity [13]	IC90 (HL2/3)
O=C(CCC(=O)Nc1ccc(C(=O)N[C@@H](Cc2c[nH]c3ccccc23)C(=O)O)cc1OCc1ccc(Cl)cc1)NCCOCCOCCOCCNC(=O)CCC(=O)Nc1ccc(C(=O)N[C@@H](Cc2c[nH]c3ccccc23)C(=O)O)cc1OCc1ccc(Cl)cc1	5.3 to 8.5 µM	5.1 µM	43 µM	157	> 100 µM	0.4 µM	–	–	–	–	–	–	–	–
O=C(CCc1c[nH]c2ccccc12)NCCCCCC(=O)Nc1ccc(C(=O)N[C@@H](Cc2c[nH]c3ccccc23)C(=O)O)cc1OCc1ccc(Cl)cc1	3.4 µM	14.3 µM	–	93	> 100 µM	2.2 µM	27.1 µM	26.5 µM	13 µM	–	–	–	–	–
O=C(CCc1c[nH]c2ccccc12)NCCCCCC(=O)Nc1ccc(C(=O)N[C@@H](Cc2c[nH]c3ccccc23)C(=O)O)cc1OCCc1c[nH]c2ccccc12	1.2 µM	17.3 µM	–	95	> 100 µM	1.3 µM	30.5 µM	31.1 µM	13.7 µM	–	–	–	–	–
O=C(CCC(=O)Nc1ccc(C(=O)N[C@@H](Cc2c[nH]c3ccccc23)C(=O)O)cc1OCCc1c[nH]c2ccccc12)NCCOCCOCCOCCNC(=O)CCC(=O)Nc1ccc(C(=O)N[C@@H](Cc2c[nH]c3ccccc23)C(=O)O)cc1OCCc1c[nH]c2ccccc12	1 to 2.3 µM	3.8 µM	32 µM	160	> 100 µM	0.6 µM	70 µM	> 100 µM	3.6 µM	20 µM	0.2 µM	–	–	–
Nc1ccc(C(=O)N[C@@H](Cc2c[nH]c3ccccc23)C(=O)O)cc1OCCc1c[nH]c2ccccc12	7.2 µM	> 50 µM	–	59	> 50 µM	22 µM	> 50 µM	> 50 µM	> 50 µM	–	–	Active	Active	80 µM
Nc1ccc(C(=O)N[C@@H](Cc2c[nH]c3ccccc23)C(=O)O)cc1OCc1ccc(Cl)cc1	15 µM	–	–	56	> 50 µM	24 µM	–	–	–	–	–	–	–	–
